# Compound activity: PubChem, Broad Institute
# Rows were chosen to be rich in hits. Some 2.1% of all compounds tested hit in one or more screens of this group.
# PAX8 inh HTS: lowers PAX8-driven luciferase in RMG-I cells | RMG-I TPO-luciferase reporter, SteadyGlo, 24 h | inhibition, % at 12.6 µM | 360,000 compounds, 1.2% hits;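 active = mean replicate inhibition at least 60% with every replicate also reaching 60%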;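 also: luciferase light reporting Pax8 driven TPO promoter activity; plate controls were median of neutral control wells for no effect and mitoxantrone controls for full effect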
# Shn3 inh set2: inhibitors of Schnurri-3 3'UTR reporter in osteoblasts | inhibition, % at 12.5 µM | Clone20 osteoblast Shn3 3'UTR firefly luciferase, 24 h | 360,000 compounds, 0.52% hits;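 active = mean inhibition of at least 75% with every replicate also reaching 75%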;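 also: 0% = median of neutral control wells and 100% = pilot-screen positive control compound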
# EBV LMP1 NFkB: reduces LMP1-driven NF-kappaB luciferase signal | 350,000 compounds, 0.69% hits | inhibition, % at 12.5 µM | AID 504558 | LMP1-induced NF-kappaB luciferase reporter cells, luminescence; in the data active = inhibition above about 41%;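 also: 0% = neutral control wells and 100% = reference inhibitor control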
# EWS-Fli inh: EWS/Fli transcriptional activity inhibition; A673 NR0B1-luciferase reporter, viability-normalised; inhibition, % at 12.6 µM; 350,000 compounds, 0.67% hits; AID 651661;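 active = mean inhibition of at least 50% after viability correction, with every replicate also passing that limit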;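 also: firefly luciferase signal divided by Alamar Blue viability fluorescence both relative to DMSO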
# FN deposit inh: fibronectin deposition inhibition | inhibition, % at 12.6 µM | 350,000 compounds, 0.086% hits | AH1F fibroblasts, Alexa488-fibronectin deposition fluorescence, overnight;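 active = mean inhibition across replicates of 30% or more, regardless of how many single replicates reach that level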;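 also: positive control wells lacked labelled fibronectin entirely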
#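 Measured by – fluorescence 485/525 nm · System – AH1F fibroblast monolayer, labelled fibronectin deposition · Amount – 10000 cells per well · Buffer or medium – serum-reduced DMEM (2% serum) · Doses – single dose, pinned · Also added – fluorescent fibronectin at 24 nM final · Schedule – 1 h cell attachment, overnight exposure to compound and label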
# aSyn 5UTR inh: MLPCN primary screen, SNCA 5' untranslated region; 300,000 compounds, 0.82% hits; AID 1813; inhibition, % (tested at 7.5 µM); alpha-synuclein 5'UTR reporter, inhibitor activity; in the data active = inhibition above about 60%;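 also: H4 neuroglioblastoma cells stably carrying SNCA 5'UTR luciferase fusion; 0% = DMSO wells and 100% = positive control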
# The depositor's hits bear a star; u = inconclusive; x = no result given.
SMILES,PAX8 inh HTS,Shn3 inh set2,EBV LMP1 NFkB,EWS-Fli inh,FN deposit inh,aSyn 5UTR inh
CC(C)NC(=O)Nc1cccc2c1O[C@@H](CN(C)Cc1ccccc1)[C@@H](C)CN([C@H](C)CO)C2=O,6,x,x,-3,2,x
COc1ccc2c(c1)C=C(CN1CCC(CO)(CCc3ccccc3)CC1)CO2,11,44,-5,8,-13,8
CCNC(=O)c1cc2c(c(-c3cccc(-c4ccncc4)c3)n1)[C@H](CCO)N(S(=O)(=O)CC)C2,x,x,x,55*,-21,x
Nc1nc(NCC(=O)O)nc(NC2CCCCC2)c1[N+](=O)[O-],-31,-2,1,1,0,21
C[C@@H]1CCCCO[C@@H](CN(C)Cc2ccc(C(F)(F)F)cc2)[C@H](C)CN([C@H](C)CO)C(=O)c2cc(NS(=O)(=O)c3ccccc3)ccc2O1,92*,x,x,13,-5,x
CN1c2ccc(C3=CCCCC3)cc2[C@H]2[C@H](CCN2C(=O)NC2CCCCC2)[C@@H]1CO,77*,x,x,-3,-1,x
Cc1cccc(NC(=O)Nc2c(C)n(C)n(-c3ccccc3)c2=O)c1C,0,16,49*,-1,x,0
Cc1ccc(C(=O)COC(=O)COc2ccccc2[N+](=O)[O-])s1,-8,-8,3,-1,-1,x
O=S(=O)(Cc1ccccc1)N1CCCCN2[C@H](CO)[C@@H](c3ccc(C#Cc4ccccc4)cc3)[C@@H]2C1,7,x,x,-1,x,x
O=C(C1CCOCC1)N1C[C@@H]2[C@H](c3ccccc31)[C@@H](CO)N2C(=O)Nc1ccccc1F,5,x,x,0,4,x
COc1cc(OC)c2c(-c3cccc(-c4ccc(O)cc4)c3)cc(=O)oc2c1,41,6,8,53*,15,x
Cc1ccc(NC(=O)c2ccc(OCC3CCCO3)cc2)nc1 (stereo unspecified),-138,-78,-7,-5,3,-36
O=C(c1c[nH]c2ccccc12)C(Cl)c1ccccc1 (stereo unspecified),81*,17,-15,28,3,-11
CO[C@@H]1CN(C)C(=O)c2ccc(NS(C)(=O)=O)cc2OC[C@H](C)N(CC2CCOCC2)C[C@H]1C,x,x,x,-2,-4,x
Cc1cccc2sc(NNC(=O)c3ccc(S(=O)(=O)N4CC(C)CC(C)C4)cc3)nc12 (stereo unspecified),x,u,38,50,9,81*
C[C@@H]1CCCCO[C@H](CN(C)C(=O)Nc2ccccc2)[C@@H](C)CN([C@@H](C)CO)C(=O)c2cc(NS(=O)(=O)c3ccc(Cl)cc3)ccc2O1,66*,x,x,17,5,x
O=C1C=CC(=O)N1c1ccccc1N1C(=O)C=CC1=O,u,94*,-26,34,40*,x
CC(=O)Nc1ccc(S(=O)(=O)Nc2cccc(-c3ccc4nncn4n3)c2)cc1,1,1,-7,-8,-6,-10
Cn1c(CCN2CCCC2)nc2cc(NS(=O)(=O)c3ccc(F)cc3)ccc21,84*,2,-5,-2,-12,x
Cc1cccc(C(=O)N[C@H](C(=O)Nc2nc3ccccc3[nH]2)C(C)C)c1,59,28,1,56*,-3,96*
O=C(CCN1C(=O)c2ccccc2S1(=O)=O)Nc1ccc2c(c1)OCCO2,x,-1,4,-7,x,1
COc1cc(/C=C/C(=O)c2ccc([N+](=O)[O-])o2)ccc1O,59,97*,-21,55*,-8,67*
COc1ccc(S(=O)(=O)Nc2ccc3c(c2)CC(=O)N([C@@H](C)CO)C[C@@H](C)[C@@H](CN(C)Cc2ccc(-c4ccccc4)cc2)O3)cc1,85*,x,x,23,x,x
O=S(=O)(N[C@H]1CC[C@@H](CCn2cc(-c3cccnc3)nn2)O[C@@H]1CO)c1ccc(F)cc1,-4,x,x,-7,x,x
Cn1cccc1C(=O)OCC(=O)Nc1ccc2c(c1)OCO2,-10,-7,44*,-1,3,-101
SMILES,PAX8 inh HTS,Shn3 inh set2,EBV LMP1 NFkB,EWS-Fli inh,FN deposit inh,aSyn 5UTR inh
COc1cc2c(cc1NC(=O)c1ccc(C)c([N+](=O)[O-])c1)oc1ccccc12,5,-26,-5,x,-1,-3
O=C1NC(=O)/C(=C/c2cccc([N+](=O)[O-])c2)N1,11,-12,9,-2,-4,11
COc1ccc(S(=O)(=O)N2CCOCC2)cc1NC(=O)COC(=O)CCS(=O)(=O)c1ccc(C)cc1,-9,-56,68*,0,6,x
C#CCOc1ccc(C2C3=C(COC3=O)Nc3cc4c(cc32)OCO4)cc1OC (stereo unspecified),86*,2,-4,58*,x,132*
COCC(=O)N1C[C@H](C)[C@@H](OC)CN(C)C(=O)c2ccc(NS(C)(=O)=O)cc2OC[C@@H]1C,-18,x,x,-10,3,x
COc1cc(C2c3cc4c(cc3OC(NNC(N)=O)C2C)OCO4)cc(OC)c1OC (stereo unspecified),75*,-8,-2,54*,-15,x
O=S(=O)(c1ccc(Cl)cc1)N1c2ccccc2Oc2nc3ccccc3nc21,x,x,8,x,x,-96
C[C@H]1CN([C@@H](C)CO)C(=O)c2cc(C#Cc3cccnc3)cnc2O[C@H]1CN(C)C(=O)CC1CC1,x,x,x,-7,3,x
CCCC#Cc1cnc2c(c1)C(=O)N([C@@H](C)CO)C[C@H](C)[C@H](CN(C)C(=O)c1ccccc1)O2,-34,x,x,1,-8,x
O=C(c1cc(-c2cccs2)on1)N1CCN(C(c2ccccc2)c2ccccc2)CC1,99*,44,6,x,-6,-17
Cc1ccc2[nH]c(=S)cc(C)c2c1,x,-13,5,x,x,-11
Cc1ccc(C(O)c2ncc(-c3ccccc3C)[nH]2)cc1F (stereo unspecified),0,3,x,-15,1,x
CN(C)C(=O)c1cccc(-c2ccccc2[C@@H]2[C@@H](C#N)N(C(=O)C3CC3)[C@H]2CO)c1,112*,x,x,2,-4,x
CN1c2ccc(C3=CCCCC3)cc2[C@H]2[C@H](CCN2C(=O)NC2CCCC2)[C@@H]1CO,x,x,x,7,x,x
CC(C)c1ccc(NC(=S)NCc2cccs2)cc1,x,-50,-40,x,3,-86
